According to ChEMBL document CHEMBL1938353, “Discovery and optimization of aminopyrimidinones as potent and state-dependent Nav1.7 antagonists” (Bioorg Med Chem Lett, 2012):
In brackets after ≈: the same amount, converted by molar mass.

Target: T1, Sodium channel protein type 9 subunit alpha (Homo sapiens, UniProt Q15858)
T1 sequence (Q15858 whole entry): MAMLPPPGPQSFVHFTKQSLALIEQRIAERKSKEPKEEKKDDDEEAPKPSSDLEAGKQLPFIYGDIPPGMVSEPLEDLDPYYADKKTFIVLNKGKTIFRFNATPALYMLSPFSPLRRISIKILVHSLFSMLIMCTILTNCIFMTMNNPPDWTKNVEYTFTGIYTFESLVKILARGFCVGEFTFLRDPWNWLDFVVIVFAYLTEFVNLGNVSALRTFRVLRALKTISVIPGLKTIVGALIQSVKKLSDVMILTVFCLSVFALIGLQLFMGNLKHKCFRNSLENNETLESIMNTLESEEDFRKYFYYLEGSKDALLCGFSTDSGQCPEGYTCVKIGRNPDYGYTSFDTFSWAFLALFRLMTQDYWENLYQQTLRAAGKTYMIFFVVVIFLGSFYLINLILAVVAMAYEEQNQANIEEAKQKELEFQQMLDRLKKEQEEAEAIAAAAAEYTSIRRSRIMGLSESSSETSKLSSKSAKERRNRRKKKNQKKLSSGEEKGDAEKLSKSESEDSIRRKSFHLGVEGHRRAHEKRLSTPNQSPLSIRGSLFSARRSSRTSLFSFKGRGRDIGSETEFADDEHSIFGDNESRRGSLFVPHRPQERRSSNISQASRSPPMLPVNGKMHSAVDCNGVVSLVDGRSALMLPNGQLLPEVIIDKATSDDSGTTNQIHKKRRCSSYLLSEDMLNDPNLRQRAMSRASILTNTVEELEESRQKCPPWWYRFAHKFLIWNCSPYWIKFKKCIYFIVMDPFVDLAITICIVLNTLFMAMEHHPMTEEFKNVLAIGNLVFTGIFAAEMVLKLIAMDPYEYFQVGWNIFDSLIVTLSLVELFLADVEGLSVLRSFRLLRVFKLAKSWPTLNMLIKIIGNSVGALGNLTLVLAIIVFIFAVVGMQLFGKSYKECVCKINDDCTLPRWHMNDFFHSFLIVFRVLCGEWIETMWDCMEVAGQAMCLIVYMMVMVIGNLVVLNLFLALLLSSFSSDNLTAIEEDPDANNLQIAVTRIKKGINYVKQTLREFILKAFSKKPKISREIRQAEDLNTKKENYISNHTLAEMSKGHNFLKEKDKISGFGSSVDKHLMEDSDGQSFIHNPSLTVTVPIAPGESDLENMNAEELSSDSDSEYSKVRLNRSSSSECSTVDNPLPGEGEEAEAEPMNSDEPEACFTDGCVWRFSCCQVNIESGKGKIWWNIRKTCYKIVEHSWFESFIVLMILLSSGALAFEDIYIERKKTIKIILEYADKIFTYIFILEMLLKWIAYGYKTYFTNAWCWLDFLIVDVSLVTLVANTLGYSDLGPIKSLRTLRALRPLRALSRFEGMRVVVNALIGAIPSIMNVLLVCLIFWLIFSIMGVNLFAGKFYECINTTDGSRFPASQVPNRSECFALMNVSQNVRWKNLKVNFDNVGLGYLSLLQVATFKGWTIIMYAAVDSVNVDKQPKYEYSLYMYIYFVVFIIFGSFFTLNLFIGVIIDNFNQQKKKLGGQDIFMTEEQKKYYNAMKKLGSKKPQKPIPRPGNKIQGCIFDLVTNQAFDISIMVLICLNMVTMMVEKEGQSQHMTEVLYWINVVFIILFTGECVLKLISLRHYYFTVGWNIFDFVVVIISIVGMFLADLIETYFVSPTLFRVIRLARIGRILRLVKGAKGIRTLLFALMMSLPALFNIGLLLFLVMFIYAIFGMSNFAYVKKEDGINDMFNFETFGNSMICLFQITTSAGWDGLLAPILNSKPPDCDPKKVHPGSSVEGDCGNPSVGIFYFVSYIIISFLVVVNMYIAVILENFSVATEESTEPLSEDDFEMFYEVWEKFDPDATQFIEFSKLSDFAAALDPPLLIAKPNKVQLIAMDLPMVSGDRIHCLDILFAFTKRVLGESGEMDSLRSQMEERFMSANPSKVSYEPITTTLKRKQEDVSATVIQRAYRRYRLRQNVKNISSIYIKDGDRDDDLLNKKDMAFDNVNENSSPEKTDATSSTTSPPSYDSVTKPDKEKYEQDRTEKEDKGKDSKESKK
Assay: Antagonist activity at 20% inactivated human sodium channel Nav1.7 expressed in human HEK293 cells by patch-clamp electrophysiological assay
Type: functional, cell-based
Conditions: not given; call rule not given here
In short: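 Automated PatchXpress electrophysiology on hNav1.7 channels with an average 20% contribution from inactivated channels. Dose-response curves built from single-concentration tests on many cells. IC50 is the average of at least two determinations.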
Work on `CC(C)(C)c1ccc(CSc2nc(N)cc(O)n2)cc1` yielded an IC50 of 680 nM. Work on `Nc1cc(=O)[nH]c(SCc2ccc(Cl)cc2)n1` yielded an IC50 of 4700 nM. `CCCCCCCSc1nc(N)cc(=O)[nH]1` gave an IC50 of 940 nM. Work on `N#Cc1ccc(CSc2nc(N)cc(O)n2)cc1` yielded an IC50 of over 30000 nM. `CC(C)(C)c1ccc(CSc2nc(NC(=O)C3CC3)cc(=O)[nH]2)cc1` showed an IC50 of 2500 nM. In the case of `CC(C)CSc1nc(N)cc(=O)[nH]1`, the IC50 is reported as over 30000 nM. `Nc1cc(=O)[nH]c(SCc2ccc(OC(F)(F)F)cc2)n1` gave an IC50 of 2200 nM. Compound `CS(=O)(=O)c1ccc(CSc2nc(N)cc(=O)[nH]2)cc1` has an IC50 of over 30000 nM. Work on `CC(C)(C)c1ccc(CSc2nccc(=O)[nH]2)cc1` yielded an IC50 of over 30000 nM. `CC(C)(C)c1ccc(CSc2nc(O)cc(=O)[nH]2)cc1` showed an IC50 of over 30000 nM. `CC(=O)Nc1cc(=O)[nH]c(SCc2ccc(C(C)(C)C)cc2)n1` gave an IC50 of 1200 nM. In the case of `CC(C)(C)OC(=O)Nc1cc(=O)[nH]c(SCc2ccc(C(C)(C)C)cc2)n1`, the IC50 is reported as 7800 nM. Compound `CC(C)(C)c1ccc(CSc2nc(NS(C)(=O)=O)cc(=O)[nH]2)cc1` has an IC50 of over 30000 nM. `CC(C)(C)c1ccc(CSc2nc(N)c(Cl)c(=O)[nH]2)cc1` showed an IC50 of 4300 nM. `CC(C)(C)c1ccc(CSc2nc(N)c(N)c(=O)[nH]2)cc1` gave an IC50 of over 30000 nM. In the case of `CC(C)(C)c1ccc(CSc2nc3[nH]cnc3c(=O)[nH]2)cc1`, the IC50 is reported as over 30000 nM. Work on `Cn1c(SCc2ccc(C(C)(C)C)cc2)nc(N)cc1=O` yielded an IC50 of 420 nM. Work on `COc1cc(N)nc(SCc2ccc(C(C)(C)C)cc2)n1` yielded an IC50 of over 30000 nM. With `Cn1c(N)cc(=O)nc1SCc1ccc(C(C)(C)C)cc1` the IC50 was over 30000 nM.

Target: T1, Sodium channel protein type 9 subunit alpha
Assay: Antagonist activity at 20% inactivated human sodium channel Nav1.7 expressed in human HEK293 cells by manual patch-clamp electrophysiological assay
Type: functional, cell-based
Conditions: not given
In short: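 Manual electrophysiology on hNav1.7; holding voltage set, and adjusted as needed during the experiment, to give steady 20% inactivation. […] Values are the average of at least two determinations.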
Compound `CC(C)(C)c1ccc(CSc2nc(N)cc(O)n2)cc1` has an IC50 of 340 nM. `CCCCCCCSc1nc(N)cc(=O)[nH]1` gave an IC50 of 400 nM. For `Cn1c(SCc2ccc(C(C)(C)C)cc2)nc(N)cc1=O`, the IC50 was 80 nM.

Target: T1, Sodium channel protein type 9 subunit alpha
Assay: Antagonist activity at non-inactivated human sodium channel Nav1.7 expressed in human HEK293 cells by manual patch-clamp electrophysiological assay
Type: functional, cell-based
Conditions: not given
In short: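 Manual electrophysiology on fully noninactivated hNav1.7 with holding voltage set to -140 mV. […] Values are the average of at least two determinations.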
Compound `CC(C)(C)c1ccc(CSc2nc(N)cc(O)n2)cc1` has an IC50 of 2200 nM. With `CCCCCCCSc1nc(N)cc(=O)[nH]1` the IC50 was 1400 nM. In the case of `Cn1c(SCc2ccc(C(C)(C)C)cc2)nc(N)cc1=O`, the IC50 is reported as 500 nM.

Target: Sodium channel protein type 5 subunit alpha (Homo sapiens, UniProt Q14524)
Sequence (Q14524 whole entry): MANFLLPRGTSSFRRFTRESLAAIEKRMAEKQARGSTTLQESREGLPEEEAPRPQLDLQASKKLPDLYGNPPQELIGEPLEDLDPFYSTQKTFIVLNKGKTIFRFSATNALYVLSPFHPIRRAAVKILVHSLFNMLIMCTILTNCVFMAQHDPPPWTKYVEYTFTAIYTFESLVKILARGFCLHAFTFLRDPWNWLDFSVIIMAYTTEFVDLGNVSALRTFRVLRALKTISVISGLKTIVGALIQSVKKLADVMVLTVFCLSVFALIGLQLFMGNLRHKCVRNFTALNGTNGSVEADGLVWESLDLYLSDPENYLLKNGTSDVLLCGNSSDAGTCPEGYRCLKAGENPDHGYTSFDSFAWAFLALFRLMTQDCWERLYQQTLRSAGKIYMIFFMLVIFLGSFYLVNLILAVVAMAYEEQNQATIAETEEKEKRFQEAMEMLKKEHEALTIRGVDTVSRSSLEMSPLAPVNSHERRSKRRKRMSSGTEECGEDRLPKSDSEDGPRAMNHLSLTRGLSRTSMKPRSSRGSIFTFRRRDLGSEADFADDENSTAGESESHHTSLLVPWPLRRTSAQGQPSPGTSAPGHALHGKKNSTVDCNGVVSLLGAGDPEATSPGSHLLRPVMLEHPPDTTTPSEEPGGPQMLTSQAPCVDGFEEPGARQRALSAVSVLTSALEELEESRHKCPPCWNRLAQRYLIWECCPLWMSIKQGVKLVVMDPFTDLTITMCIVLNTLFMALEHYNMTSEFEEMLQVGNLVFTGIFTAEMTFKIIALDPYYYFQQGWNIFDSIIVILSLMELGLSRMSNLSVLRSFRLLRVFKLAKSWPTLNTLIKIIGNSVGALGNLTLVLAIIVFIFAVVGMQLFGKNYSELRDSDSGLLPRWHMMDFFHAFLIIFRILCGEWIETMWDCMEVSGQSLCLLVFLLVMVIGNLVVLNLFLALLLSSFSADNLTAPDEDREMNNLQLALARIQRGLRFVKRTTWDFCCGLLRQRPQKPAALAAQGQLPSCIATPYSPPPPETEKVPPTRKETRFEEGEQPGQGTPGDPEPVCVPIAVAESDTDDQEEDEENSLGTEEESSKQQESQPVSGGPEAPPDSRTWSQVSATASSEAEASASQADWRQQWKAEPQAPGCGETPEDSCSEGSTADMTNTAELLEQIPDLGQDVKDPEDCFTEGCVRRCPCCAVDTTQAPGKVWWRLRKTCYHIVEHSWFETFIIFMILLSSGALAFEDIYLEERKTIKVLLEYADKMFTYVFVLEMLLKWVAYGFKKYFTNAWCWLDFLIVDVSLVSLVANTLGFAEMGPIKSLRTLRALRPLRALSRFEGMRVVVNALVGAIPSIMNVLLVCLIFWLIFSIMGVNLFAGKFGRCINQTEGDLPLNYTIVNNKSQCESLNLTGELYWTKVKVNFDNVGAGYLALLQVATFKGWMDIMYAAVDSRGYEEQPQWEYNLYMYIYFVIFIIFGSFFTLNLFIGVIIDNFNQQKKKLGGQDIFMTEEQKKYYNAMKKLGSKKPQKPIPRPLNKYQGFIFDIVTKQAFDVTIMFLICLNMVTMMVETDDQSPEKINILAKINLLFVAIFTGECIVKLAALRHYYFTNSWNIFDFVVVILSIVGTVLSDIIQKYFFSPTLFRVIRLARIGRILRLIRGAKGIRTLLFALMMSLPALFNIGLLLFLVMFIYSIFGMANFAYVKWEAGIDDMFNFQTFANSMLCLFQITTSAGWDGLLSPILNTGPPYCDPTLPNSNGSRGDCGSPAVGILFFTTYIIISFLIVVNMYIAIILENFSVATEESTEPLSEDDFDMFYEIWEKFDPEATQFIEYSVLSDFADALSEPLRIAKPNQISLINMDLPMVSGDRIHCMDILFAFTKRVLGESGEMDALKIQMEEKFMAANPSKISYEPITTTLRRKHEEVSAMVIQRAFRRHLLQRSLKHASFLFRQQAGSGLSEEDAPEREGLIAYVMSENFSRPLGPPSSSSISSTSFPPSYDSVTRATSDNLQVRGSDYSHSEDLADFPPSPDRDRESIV
Assay: Antagonist activity at partially inactivated human sodium channel Nav1.5 expressed in human HEK293 cells by patch-clamp electrophysiological assay
Type: functional, cell-based
Conditions: not given
Compound `CC(C)(C)c1ccc(CSc2nc(N)cc(O)n2)cc1` has an IC50 of 300 nM. For `CCCCCCCSc1nc(N)cc(=O)[nH]1`, the IC50 was 1200 nM. Work on `Cn1c(SCc2ccc(C(C)(C)C)cc2)nc(N)cc1=O` yielded an IC50 of 200 nM.

Target: Voltage-gated inwardly rectifying potassium channel KCNH2 (Homo sapiens, UniProt Q12809)
Sequence (Q12809 whole entry): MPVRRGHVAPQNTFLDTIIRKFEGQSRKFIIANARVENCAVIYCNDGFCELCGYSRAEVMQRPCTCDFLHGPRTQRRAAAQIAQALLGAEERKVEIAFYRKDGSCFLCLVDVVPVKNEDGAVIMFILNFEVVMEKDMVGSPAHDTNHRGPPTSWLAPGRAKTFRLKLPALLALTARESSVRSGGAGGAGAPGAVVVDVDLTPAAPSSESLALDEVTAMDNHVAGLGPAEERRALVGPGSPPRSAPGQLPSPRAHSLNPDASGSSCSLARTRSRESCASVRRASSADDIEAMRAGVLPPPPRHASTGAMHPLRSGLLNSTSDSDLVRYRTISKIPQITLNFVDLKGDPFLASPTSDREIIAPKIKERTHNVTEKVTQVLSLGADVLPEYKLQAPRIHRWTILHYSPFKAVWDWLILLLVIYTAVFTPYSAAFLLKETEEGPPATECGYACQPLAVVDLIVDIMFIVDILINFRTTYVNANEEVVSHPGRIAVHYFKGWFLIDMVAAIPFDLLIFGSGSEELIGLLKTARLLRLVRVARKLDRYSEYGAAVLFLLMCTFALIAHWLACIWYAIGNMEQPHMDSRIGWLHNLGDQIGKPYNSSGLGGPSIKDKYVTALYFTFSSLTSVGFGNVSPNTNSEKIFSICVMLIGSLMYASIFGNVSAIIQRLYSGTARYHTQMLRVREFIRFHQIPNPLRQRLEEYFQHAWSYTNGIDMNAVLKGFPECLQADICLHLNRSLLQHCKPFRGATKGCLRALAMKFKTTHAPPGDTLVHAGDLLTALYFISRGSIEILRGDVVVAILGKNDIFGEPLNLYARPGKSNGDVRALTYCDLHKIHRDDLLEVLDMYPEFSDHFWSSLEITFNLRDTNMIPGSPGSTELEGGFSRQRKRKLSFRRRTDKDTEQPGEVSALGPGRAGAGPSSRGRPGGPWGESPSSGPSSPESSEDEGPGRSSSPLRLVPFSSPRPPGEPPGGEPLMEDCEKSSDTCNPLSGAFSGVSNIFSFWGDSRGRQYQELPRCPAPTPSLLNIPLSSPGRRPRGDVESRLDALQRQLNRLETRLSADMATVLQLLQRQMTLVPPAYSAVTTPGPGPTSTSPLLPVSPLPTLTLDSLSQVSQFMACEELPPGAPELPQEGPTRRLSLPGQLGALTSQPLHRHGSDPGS
Assay: Displacement of dofetilide from human ERG
Conditions: not given
With `CCCCCCCSc1nc(N)cc(=O)[nH]1` the Ki was over 15000 nM. `Cn1c(SCc2ccc(C(C)(C)C)cc2)nc(N)cc1=O` showed a Ki of over 15000 nM.

Test system: not listed separately
Assay: Solubility of the compound in simulated intestinal fluid
Type: physicochemical
Conditions: not given
`CC(C)(C)c1ccc(CSc2nc(N)cc(O)n2)cc1` showed a solubility of 67 µg/mL (≈ 232 µM). Work on `CCCCCCCSc1nc(N)cc(=O)[nH]1` yielded a solubility of 14 µg/mL (≈ 58 µM). `Cn1c(SCc2ccc(C(C)(C)C)cc2)nc(N)cc1=O` showed a solubility of 14 µg/mL (≈ 46.1 µM).

Test system: not listed separately
Assay: Solubility of the compound in phosphate buffer saline
Type: physicochemical
Conditions: phosphate buffered saline
`CC(C)(C)c1ccc(CSc2nc(N)cc(O)n2)cc1` gave a solubility of 5 µg/mL (≈ 17.3 µM). `CCCCCCCSc1nc(N)cc(=O)[nH]1` gave a solubility of 2 µg/mL (≈ 8.29 µM). Compound `Cn1c(SCc2ccc(C(C)(C)C)cc2)nc(N)cc1=O` has a solubility of 10 µg/mL (≈ 33 µM).

Test system: not listed separately
Assay: Solubility of the compound in 0.01 N HCl
Type: physicochemical
Conditions: not given
With `CC(C)(C)c1ccc(CSc2nc(N)cc(O)n2)cc1` the solubility was 4 µg/mL (≈ 13.8 µM). For `CCCCCCCSc1nc(N)cc(=O)[nH]1`, the solubility was 3 µg/mL (≈ 12.4 µM). Work on `Cn1c(SCc2ccc(C(C)(C)C)cc2)nc(N)cc1=O` yielded a solubility of 1 µg/mL (≈ 3.3 µM).

Test system: MDR1 (P-gp)
Assay: Apparent permeability across pig LLC-PK1 cells over expressing human MDR1 at 5 uM in presence 0.1 % BSA
Type: ADME, cell-based, Sus scrofa
Conditions: not given
In short: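 MDR1-LLC-PK1 pig kidney cells expressing human MDR1. Compound tested at 5 µM with 0.1% BSA. Permeability is the average of the apical-to-basolateral and basolateral-to-apical apparent permeability values.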
Compound `CC(C)(C)c1ccc(CSc2nc(N)cc(O)n2)cc1` has a Papp at 5 µM of 27 ×10⁻⁶ cm/s. With `CCCCCCCSc1nc(N)cc(=O)[nH]1` the Papp at 5 µM was 21 ×10⁻⁶ cm/s. `Cn1c(SCc2ccc(C(C)(C)C)cc2)nc(N)cc1=O` gave a Papp at 5 µM of 16 ×10⁻⁶ cm/s.

Test system: LLC-PK1
Assay: Efflux ratio of permeability from […] side in pig LLC-PK1 cells over expressing human MDR1
Type: ADME, cell-based, Sus scrofa
Conditions: not given
In short: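 Pig kidney LLC-PK1 cells expressing human MDR1. Compound tested in the presence of 0.1% BSA. Apparent permeability was measured in both the apical-to-basolateral and basolateral-to-apical directions.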
`CCCCCCCSc1nc(N)cc(=O)[nH]1` gave a Ratio of 1.1. In the case of `Cn1c(SCc2ccc(C(C)(C)C)cc2)nc(N)cc1=O`, the Ratio is reported as 1.

Test system: not listed separately
Assay: Clearance in Sprague-Dawley rat at 0.5 mg/kg, iv
Type: ADME, organism-based
Set-up: dose 0.5 mg/kg, route intravenous
Conditions: in vivo
Compound `CC(C)(C)c1ccc(CSc2nc(N)cc(O)n2)cc1` has a clearance of 85 mL/min/kg. In the case of `CCCCCCCSc1nc(N)cc(=O)[nH]1`, the clearance is reported as 108 mL/min/kg. For `Cn1c(SCc2ccc(C(C)(C)C)cc2)nc(N)cc1=O`, the clearance was 18.3 mL/min/kg.

Test system: not listed separately
Assay: Volume of distribution at steady state in Sprague-Dawley rat at 0.5 mg/kg, iv
Type: ADME, organism-based
Set-up: dose 0.5 mg/kg, route intravenous
Conditions: in vivo, read-out: Vdss
In the case of `CC(C)(C)c1ccc(CSc2nc(N)cc(O)n2)cc1`, the Vd is reported as 7.9 L/kg. `CCCCCCCSc1nc(N)cc(=O)[nH]1` showed a Vd of 1.3 L/kg. Work on `Cn1c(SCc2ccc(C(C)(C)C)cc2)nc(N)cc1=O` yielded a Vd of 2.6 L/kg.

Test system: not listed separately
Assay: Half life in Sprague-Dawley rat at 0.5 mg/kg, iv
Type: ADME, organism-based
Set-up: dose 0.5 mg/kg, route intravenous
Conditions: in vivo
In the case of `CC(C)(C)c1ccc(CSc2nc(N)cc(O)n2)cc1`, the half-life is reported as 2.7 h. `CCCCCCCSc1nc(N)cc(=O)[nH]1` gave a half-life of 0.25 h. With `Cn1c(SCc2ccc(C(C)(C)C)cc2)nc(N)cc1=O` the half-life was 3.9 h.

Test system: Liver microsomes
Assay: Metabolic stability in human liver microsomes after 15 mins
Type: ADME, Microsome
Conditions: 0.25 h
In the case of `CC(C)(C)c1ccc(CSc2nc(NC(=O)C3CC3)cc(=O)[nH]2)cc1`, the Stability is reported as “Unstable”. For `CC(=O)Nc1cc(=O)[nH]c(SCc2ccc(C(C)(C)C)cc2)n1`, the Stability was “Unstable”.

Test system: Liver microsomes
Assay: Metabolic stability in rat liver microsomes after 15 mins
Type: ADME, Microsome
Conditions: 0.25 h
With `CC(C)(C)c1ccc(CSc2nc(NC(=O)C3CC3)cc(=O)[nH]2)cc1` the Stability was “Unstable”. In the case of `CC(=O)Nc1cc(=O)[nH]c(SCc2ccc(C(C)(C)C)cc2)n1`, the Stability is reported as “Unstable”.

Test system: Hepatocyte
Assay: Drug metabolism in rat hepatocytes assessed as glucuronide adduct formation at 18.7 mins
Type: ADME, cell-based
Conditions: 0.311667 h
With `CC(C)(C)c1ccc(CSc2nc(N)cc(O)n2)cc1` the Drug metabolism was “Active”.

Test system: not listed separately
Assay: Ratio of drug level in brain to plasma in ip dosed rat
Type: ADME, organism-based
Conditions: brain and plasma, read-out: BPR
In the case of `Cn1c(SCc2ccc(C(C)(C)C)cc2)nc(N)cc1=O`, the Kp is reported as 3.3.

Species: Rattus norvegicus
Assay: Toxicity in rat assessed as reduction in total basic movement by open field test
Type: organism-based
Set-up: scale not given: the % may be the effect or the level left
Conditions: in vivo
`Cn1c(SCc2ccc(C(C)(C)C)cc2)nc(N)cc1=O` gave an Activity of 81%.

Species: Rattus norvegicus
Assay: Toxicity in rat assessed as complete reduction in rearing behavior by open field test
Type: organism-based
Set-up: scale not given: the % may be the effect or the level left
Conditions: in vivo
For `Cn1c(SCc2ccc(C(C)(C)C)cc2)nc(N)cc1=O`, the Activity was 98%.
